From ChEMBL document CHEMBL1157245, “Bromophenols coupled with methyl gamma-ureidobutyrate and bromophenol sulfates from the red alga Rhodomela confervoides” (J Nat Prod, 2006)

Tests used:
Assay type in all cases: functional, cell-based
HCT-8 = experiment: Cytotoxicity against human HCT8 cells after 96 hrs by MTT assay; details: HCT-8, 96 h
Outline: (§1)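 Cell lines from ATCC, grown in RPMI 1640 with 10% FBS plus penicillin/streptomycin at 37 °C, 5% CO2. Seeded at 1200 cells/well; compounds added 24 h later at five concentrations from DMSO stocks (final DMSO 0.1%), triplicate wells.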

BGC-823 = experiment: Cytotoxicity against human BGC823 cells after 96 hrs by MTT assay; details: BGC-823, 96 h; outline: as §1
Bel-7402 = experiment: Cytotoxicity against human BEL-7402 cells after 96 hrs by MTT assay; details: Bel-7402, 96 h; outline: as §1
A2780 = experiment: Cytotoxicity against human A2780 cells after 96 hrs by MTT assay; details: A2780, 96 h; outline: as §1
A549 = experiment: Cytotoxicity against human A549 cells after 96 hrs by MTT assay; details: A549, 96 h; outline: as §1

| Compound | IC50 (HCT-8) | IC50 (BGC-823) | IC50 (Bel-7402) | IC50 (A2780) | IC50 (A549) |
| --- | --- | --- | --- | --- | --- |
| COC(=O)CCCNC(=O)N(Cc1cc(O)c(O)c(Br)c1Br)Cc1cc(O)c(O)c(Br)c1Cc1cc(O)c(O)c(Br)c1Br | > 10 mg/L | > 10 mg/L | > 10 mg/L | > 10 mg/L | > 10 mg/L |
| COC(=O)CCCNC(=O)NCc1cc(O)c(O)c(Br)c1Br | > 10 mg/L | > 10 mg/L | > 10 mg/L | > 10 mg/L | > 10 mg/L |
| O=S(=O)(O)OCCc1cc(O)c(O)c(Br)c1Cc1cc(O)c(O)c(Br)c1Br | 12.1 µM | 15.1 µM | 13.5 µM | > 16.9 µM | 14.5 µM |
| COC(=O)CCCNC(=O)NCc1cc(O)c(O)c(Br)c1Cc1cc(O)c(O)c(Br)c1Br | > 10 mg/L | > 10 mg/L | > 10 mg/L | > 10 mg/L | > 10 mg/L |
| O=S(=O)(O)OCCc1cc(O)c(O)c(Br)c1 | 18.8 µM | 19.1 µM | 20.4 µM | 20.8 µM | 18.5 µM |
| O=S(=O)(O)OCCc1cc(O)c(O)c(Br)c1Br | 14.6 µM | 14 µM | 14.8 µM | 9.4 µM | 14.7 µM |
| OCCc1cc(O)c(O)c(Br)c1Br | 15.4 µM | 20.2 µM | 19.4 µM | 19.9 µM | 19.7 µM |
| COC(=O)CCCN(Cc1cc(O)c(O)c(Br)c1Br)C(=O)NCc1cc(O)c(O)c(Br)c1Br | > 10 mg/L | > 10 mg/L | > 10 mg/L | > 10 mg/L | > 10 mg/L |
| O=c1[nH]cc(F)c(=O)[nH]1 [FLUOROURACIL] | 4.2 µM | 5.4 µM | 4.2 µM | 5 µM | 1.4 µM |
